Source: PubChem
Most compounds without a hit are left out; they make up all but 3% or so of the library.
PvdQ inh: P. aeruginosa PvdQ acylase inhibition | purified PvdQ acylase, fluorescence plate reader | inhibition, % at 10 µM | 340,000 compounds, 0.063% hits | AID 488965; in the data active = inhibition above about 30%, passing the limit was not always enough; inconclusive = no clear call, values can overlap the other calls;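 also: 0% = vehicle neutral wells and 100% = reference inhibitor wells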
T cruzi repl: blocks replication of Trypanosoma cruzi. T. cruzi beta-gal in NIH3T3, luminescence, 90 h. inhibition, % (test concentration not listed). 300,000 compounds, 1.4% hits. AID 1885;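 active = mean inhibition across valid replicates above about 55%, limit read from the data; inconclusive = mean below that limit but half or more replicates reach it; inactive = mean below it, under half of replicates reach it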;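 also: signal also drops with host cell toxicity which is not excluded here; 0% = plate median of DMSO wells and 100% = zero luminescence signal; higher percent means less beta-gal luminescence so fewer parasites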
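Test system: β-gal T. cruzi (Tulahuen C4) inside NIH/3T3 cells / Quantity: 5,000 cells/well / Measured by: luminescence from GalScreen with 0.05% NP40, read after 60 min / Medium: DMEM plus 2% FBS / Measure: parasite load inhibition, % / Reagent: Tulahuen C4 trypomastigotes, 5000/well / Schedule: co-culture of at least 90 h after 3 h attachment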
HSF-1 act: increases HSF-1 driven luciferase reporter signal | NIH3T3-HGL HSF-1 luciferase reporter, MG132, 8 h; 100% = twice DMSO control signal | activation, % at 9 µM | 300,000 compounds, 1.7% hits;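 active = mean replicate activation of at least 50% with a set share of replicates each reaching 50%; inconclusive = only one of those two conditions met; inactive = mean below 50% and too few replicates reaching it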;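 also: 0% = median of the neutral control wells and 100% = twice that signal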
Glyco luc inh: blocks N-linked glycosylation in D54 reporter cells | reporter increase, % at 12.5 µM | 360,000 compounds, 0.23% hits | D54 ERlucT glycosylation luciferase reporter, 24 h; percent of 100 nM tunicamycin response | AID 588692;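 active = mean luciferase reporter signal, scaled so untreated is 0 and the glycosylation-blocking control 100, at or above a set limit in every replicate; inconclusive = mean reaches the limit but not every replicate does; inactive = mean below the limit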;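 also: luciferase carries N-glycosylation sites so blocking glycosylation raises the light; 0% = median of neutral control wells and 100% = median of 100 nM tunicamycin wells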
PfHsp90 yeast 2: inhibits growth of yeast expressing Plasmodium falciparum Hsp90 | AID 504621 | S. cerevisiae expressing PfHsp90, BacTiter-Glo ATP, 48 h; yeast lacking PDR1 and PDR3 efflux regulators | 310,000 compounds, 0.32% hits | inhibition, % at 9.4 µM;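 active = every replicate shows inhibition above about 80%, whatever the replicate mean, limit read from the data; inconclusive = mean inhibition reaches the set limit but some replicate falls short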;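 also: 0% = DMSO neutral controls and 100% = 20 µM radicicol positive controls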
CaV13 FRET inh: Primary screen for inhibitors of IQ motif and Ca2+-dependent inactivation inhibitor domain binding in CACNA1D, Förster resonance energy transfer in living cells, …; HEK cells, CFP/YFP FRET ICDI-IQ, plate reader, 10 min; percent FRET-ratio fall versus neutral wells; inhibition, % at 12.3 µM; 340,000 compounds, 0.098% hits;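 active = mean replicate inhibition of at least 30% and at least 1% of replicates passing that level; inconclusive = only one of the two criteria is met; inactive = neither criterion is met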;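 also: 0% = median of the neutral control wells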
* = called active by the depositor.

What do the screens show for `CC1C(=O)N(Cc2cn(CCC3OCCO3)nn2)CCS(=O)(=O)N1Cc1ccc(-c2ccc(Cl)c(Cl)c2)cc1` (centres undefined)?
Glyco luc inh: -1.5; CaV13 FRET inh: -8.0

What do the screens show for `Fc1ccc(CN2CCCN(Cc3nc(-c4ccc5c(c4)OCO5)no3)CC2)cc1`?
PvdQ inh: -13.9; T cruzi repl: 66.9*; HSF-1 act: 7.7; Glyco luc inh: 0.2; PfHsp90 yeast 2: -0.3; CaV13 FRET inh: -4.5

Results for COc1ccc(SCCc2ccncc2)cc1 ?
PvdQ inh: 8.1; T cruzi repl: 69.8*; HSF-1 act: -14.4; Glyco luc inh: 1.4; CaV13 FRET inh: -6.2

How did O=C(NC1CCCCCC1)C1CCN(S(=O)(=O)c2ccccc2)CC1 do in these assays?
PvdQ inh: 1.5; T cruzi repl: -1.1; HSF-1 act: 55.3*; Glyco luc inh: -1.2; CaV13 FRET inh: -3.3

Results for O=C(Nc1ccccc1N1CCOCC1)c1ccccc1[N+](=O)[O-] ?
PvdQ inh: -20.2; T cruzi repl: -15.0; HSF-1 act: -5.9; Glyco luc inh: 2.2; PfHsp90 yeast 2: -8.1; CaV13 FRET inh: -9.1

Results for O=C1CC(c2cccc([N+](=O)[O-])c2)c2c(ccc3ccccc23)N1 (centres undefined) ?
PvdQ inh: -10.1; T cruzi repl: 13.4; HSF-1 act: 53.0*; Glyco luc inh: 13.7; PfHsp90 yeast 2: -1.8

How did COc1ccc(-n2nc([N+](=O)[O-])c(=NCCC3=CCCCC3)n2O)cc1 do in these assays?
PvdQ inh: 4.9; T cruzi repl: 90.6*; HSF-1 act: 9.7; Glyco luc inh: 4.8; PfHsp90 yeast 2: -21.2; CaV13 FRET inh: 5.1

How did O=c1cc(CN2CCN(Cc3ccccc3)CC2)c2ccc(O)cc2o1 do in these assays?
PvdQ inh: 1.8; T cruzi repl: 55.9*; HSF-1 act: -27.2; Glyco luc inh: -0.6; PfHsp90 yeast 2: -27.3; CaV13 FRET inh: -3.0

How did Cc1ccc(C)c(S(=O)(=O)NC2CCSC2=O)c1 (centres undefined) do in these assays?
PvdQ inh: 79.0*; Glyco luc inh: 0.0; PfHsp90 yeast 2: -30.0; CaV13 FRET inh: -3.0

How did Cc1cc(/C=N/NC(N)=S)c(C)n1-c1cccc(Cl)c1 do in these assays?
PvdQ inh: -4.7; T cruzi repl: 73.3*; HSF-1 act: -0.5; Glyco luc inh: -8.4; PfHsp90 yeast 2: -23.4; CaV13 FRET inh: -20.1

What do the screens show for `CCn1c2c(n(C(C)=O)c1=O)C=C(C(=O)N1CCCC1)C(C)C(c1ccccc1)=C2` (centres undefined)?
CaV13 FRET inh: -4.5

What do the screens show for `CCOC(=O)C1(C)CCCN(C(=O)C(c2ccccc2)c2ccccc2)C1` (centres undefined)?
Glyco luc inh: 0.0; CaV13 FRET inh: -6.4

What do the screens show for `N/C(=N\OC(=O)COc1ccc2ccccc2c1Br)c1ccncc1`?
T cruzi repl: 55.7*; HSF-1 act: inconclusive

Results for C#CCN(Cc1cccc(F)c1)C(=O)c1nnc2c3ccccc3n(S(=O)(=O)c3ccc(C)cc3)c2n1 ?
CaV13 FRET inh: -4.1

What do the screens show for `CN(c1cccnc1)c1ccc(NC(=O)Cc2cn(Cc3ccccc3)c3ccccc23)cc1Br`?
CaV13 FRET inh: -1.4

Results for NS(=O)(=O)c1ccc(N/N=C/c2cn(-c3ccccc3)nc2-c2ccccc2)c([N+](=O)[O-])c1 ?
PvdQ inh: -2.5; T cruzi repl: 39.5; HSF-1 act: -17.5; Glyco luc inh: 19.9; PfHsp90 yeast 2: 14.4; CaV13 FRET inh: 0.1

Results for Cc1ccsc1CN(C)CC(=O)N(C)CC(=O)Nc1c(Cl)cccc1Cl ?
Glyco luc inh: -1.1; CaV13 FRET inh: -4.5

What do the screens show for `Cc1nn(Cc2c(F)c(F)c(F)c(F)c2F)c(C)c1NC(=O)c1ccc(COc2ccc(Cl)cc2Cl)o1`?
PvdQ inh: -14.0; T cruzi repl: 66.7*; HSF-1 act: 2.0; Glyco luc inh: -3.0; PfHsp90 yeast 2: -28.0; CaV13 FRET inh: -5.0

Results for CCCCOCC1CN(CCCC)S(=O)(=O)c2c(Oc3ccc(SC)c(C)c3)cccc2O1 (centres undefined) ?
CaV13 FRET inh: -7.9

How did CCN1CCN(c2ccc(S(=O)(=O)N3CCCCC3)cc2NC(=O)c2ccc(F)cc2)CC1 do in these assays?
PvdQ inh: -10.6; T cruzi repl: 38.3; HSF-1 act: -7.3; Glyco luc inh: 1.0; PfHsp90 yeast 2: -33.9; CaV13 FRET inh: -14.2

Results for O=S1(=O)CCC(N(N=Cc2ccco2)c2ccccc2)C1 (centres undefined) ?
CaV13 FRET inh: -12.8

Results for Cc1ccc(C)c(S(=O)(=O)N(C(=O)c2ccncc2)c2ccc(OC(=O)c3ccncc3)cc2)c1 ?
PvdQ inh: -1.2; T cruzi repl: 6.0; HSF-1 act: -11.3; Glyco luc inh: 1.5; PfHsp90 yeast 2: -71.3; CaV13 FRET inh: -4.1

What do the screens show for `Cc1ccc2nc(N(CCCN(C)C)C(=O)c3ccc4c(c3)CCCC4)sc2c1`?
PvdQ inh: 2.2; T cruzi repl: 44.1; HSF-1 act: -4.3; Glyco luc inh: -9.0; PfHsp90 yeast 2: 35.4; CaV13 FRET inh: -3.5

What do the screens show for `COc1ccc2c(c1)[C@@H](NC(=O)c1ccncc1)[C@H](C)[C@H]2c1ccccc1`?
CaV13 FRET inh: -8.3

What do the screens show for `COc1ccccc1NC(=O)Nc1nc(CC(=O)N2CCN(c3ccccc3)CC2)cs1`?
PvdQ inh: -5.7; T cruzi repl: 7.4; HSF-1 act: 61.6*; Glyco luc inh: -1.9; PfHsp90 yeast 2: -6.2; CaV13 FRET inh: -6.3

What do the screens show for `O=C(Nc1ccc(Cc2ccncc2)cc1)c1ccc([N+](=O)[O-])o1`?
PvdQ inh: -2.5; T cruzi repl: 30.6; HSF-1 act: 143.6*; Glyco luc inh: 34.3*; PfHsp90 yeast 2: -18.6; CaV13 FRET inh: -3.9

What do the screens show for `N#Cc1ccccc1NC(=O)c1ccc2c(Cl)c3c(nc2c1)CCCC3`?
PvdQ inh: 3.6; T cruzi repl: 3.9; HSF-1 act: 113.0*; Glyco luc inh: -2.6; PfHsp90 yeast 2: -156.2; CaV13 FRET inh: -10.9

How did CCOc1c(Cl)cc(CNc2ccc(S(N)(=O)=O)cc2)cc1OC do in these assays?
PvdQ inh: 7.7; T cruzi repl: -21.4; HSF-1 act: -0.1; Glyco luc inh: -2.2; PfHsp90 yeast 2: 15.8; CaV13 FRET inh: -3.7

What do the screens show for `NC(=O)C(NN=C(c1ccccc1)c1ccccc1)c1ccccc1` (centres undefined)?
Glyco luc inh: -1.1; CaV13 FRET inh: -5.6

How did COC(=O)C1=C(C)N(Cc2cccc(C(F)(F)F)c2)C(=NCc2ccc(OC)cc2)NC1c1cccc(C(F)(F)F)c1 (centres undefined) do in these assays?
CaV13 FRET inh: -9.8
